Data from ChEMBL document CHEMBL4257584, “Sterol 14α-Demethylase Structure-Based Optimization of Drug Candidates for Human Infections with the Protozoan Trypanosomatidae” (J Med Chem, 2018).
Calls of active or inactive are those of the source. The calls are words filed in the database; no cut-off is given here.

What was measured:
[1] = Drug uptake in BALB/c mouse heart at 25 mg/kg, po via gavage measured after 4 hrs post dose by […]; type: ADME, organism-based; details: read-out: Drug uptake
Procedure, shortened: (§1)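 BALB/c mice get a single oral gavage dose of 25 mg/kg; tissues are collected 4 h post-dose. About 100 mg tissue is diluted 5-fold in PBS and homogenized. Homogenate is extracted as for plasma (ketoconazole internal standard, acetonitrile extraction) and quantified by HPLC-UV at 291 nm, 0.1 μM detection limit, n=2.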

[2] = Intrinsic clearance in CD1 mouse liver microsomes at 1 uM preincubated for 5 mins followed by NADPH addition and measured after 45 mins by LC/MS/MS analysis; type: ADME, microsome; details: read-out: CLH
[3] = Hepatic clearance in CD1 mouse liver microsomes at 1 uM preincubated for 5 mins followed by NADPH addition and measured after 45 mins by LC/MS/MS analysis; type: ADME, microsome
[4] = Half life in CD1 mouse liver microsomes at 1 uM preincubated for 5 mins followed by NADPH addition and measured by LC/MS/MS analysis; type: ADME, microsome; details: mouse, microsomes, 1 µM
[5] = Plasma concentration in BALB/c mouse assessed as time until the compound becomes undetectable at 25 mg/kg, po via gavage […]; type: ADME, organism-based; details: in vivo
Procedure, shortened: (§2)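 Single oral gavage dose of 25 mg/kg in BALB/c mice; blood sampled at 1, 2, 4, 6, 10, 16, 24 h. Plasma is diluted in PBS with ketoconazole internal standard, extracted with 80% acetonitrile, dried and redissolved. Analysed by reversed-phase HPLC with UV at 291/250 nm, 0.1 μM detection limit. Lifetime is time until undetectable.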

[6] = Drug uptake in BALB/c mouse liver at 25 mg/kg, po via gavage measured after 4 hrs post dose by […]; type: ADME, organism-based; details: read-out: Drug uptake; procedure, shortened: as §1
[7] = Hepatic clearance in human liver microsomes at 1 uM preincubated for 5 mins followed by NADPH addition and measured after 45 mins by LC/MS/MS analysis; type: ADME, microsome
[8] = Lipophilicity, log P of the compound; type: physicochemical; details: octanol/water
[9] = Drug uptake in BALB/c mouse spleen at 25 mg/kg, po via gavage measured after 4 hrs post dose by […]; type: ADME, organism-based; details: read-out: Drug uptake; procedure, shortened: as §1
[10] = Hepatic clearance in Sprague-Dawley rat liver microsomes at 1 uM preincubated for 5 mins followed by NADPH addition and measured after 45 mins by LC/MS/MS analysis; type: ADME, microsome
Procedure, shortened: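 Pooled liver microsomes at 0.5 mg/mL: human (mixed gender), male Sprague-Dawley rat, or male CD-1 mouse, with test compound at 1 μM, triplicate. In vitro t1/2 is scaled to CLint (45 mg microsomes/g liver; 45 g liver/kg scaling factor). CLhep uses well-stirred model with hepatic blood flow 21 (human), 70 (rat), 90 (mouse) mL/min/kg.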

[11] = Maximum plasma concentration in BALB/c mouse at 25 mg/kg, po via gavage by […]; type: ADME, organism-based; parameters: dose 25 mg/kg, route oral; procedure, shortened: as §2
[12] = Drug uptake in BALB/c mouse blood at 25 mg/kg, po via gavage measured after 4 hrs post dose by […]; type: ADME, organism-based; details: read-out: Drug uptake; procedure, shortened: as §1
[13] = Intrinsic clearance in Sprague-Dawley rat liver microsomes at 1 uM preincubated for 5 mins followed by NADPH addition and measured after 45 mins by LC/MS/MS analysis; type: ADME, microsome; details: read-out: CLH
[14] = Half life in human liver microsomes at 1 uM preincubated for 5 mins followed by NADPH addition and measured by LC/MS/MS analysis; type: ADME, microsome; details: microsomes, 1 µM
[15] = Intrinsic clearance in human liver microsomes at 1 uM preincubated for 5 mins followed by NADPH addition and measured after 45 mins by LC/MS/MS analysis; type: ADME, microsome; details: read-out: CLH
[16] = Drug uptake in BALB/c mouse lungs at 25 mg/kg, po via gavage measured after 4 hrs post dose by […]; type: ADME, organism-based, Lung; details: read-out: Drug uptake; procedure, shortened: as §1
[17] = Drug uptake in BALB/c mouse brain at 25 mg/kg, po via gavage measured after 4 hrs post dose by […]; type: ADME, organism-based; details: read-out: Drug uptake; procedure, shortened: as §1
[18] = Half life in Sprague-Dawley rat liver microsomes at 1 uM preincubated for 5 mins followed by NADPH addition and measured by LC/MS/MS analysis; type: ADME, microsome; details: microsomes, 1 µM
[19] = target: Putative lanosterol 14-alpha-demethylase (Leishmania infantum, UniProt A2TEF2); assay: Binding affinity to Leishmania infantum CYP51 expressed in Escherichia coli
Procedure, shortened: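 Purified E. coli-expressed L. infantum CYP51 at 0.5 μM is titrated with ligand at 0.1–1 μM in 5 cm path cuvettes. Difference-spectrum absorbance change Δ(A430−A411) is plotted against ligand concentration. Apparent Kd comes from a Morrison (quadratic) tight-binding fit by nonlinear regression.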

Trypanosoma cruzi [20] = assay: Antiparasitic activity against GFP-expressing Trypanosoma cruzi Y amastigote formss infected in cardiomyocytes assessed as reduction in rate of parasite multiplication within infected cardiomyocytes measured at 72 hrs post infection by fluorescence microscopy; type: functional, organism-based
Procedure, shortened: (§3)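 GFP-expressing trypomastigotes (Tulahuen or Y strain) infect cardiomyocyte monolayers at 10 parasites per cell, in DMEM + 10% FBS. Unbound parasites are washed off. At 24 h of infection, inhibitors at 0.5–25 nM in DMSO/DMEM are added and cultured 48 h. Read-out is at 72 h post-infection as GFP fluorescence (RFU) after PBS wash; microscopy uses paraformaldehyde fixation, DAPI and phalloidin stain. Triplicate.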

[21] = target: Sterol 14-alpha demethylase (Trypanosoma cruzi (strain CL Brener), UniProt Q7Z1V1); assay: Binding affinity to Trypanosoma cruzi Y CYP51A expressed in Escherichia coli
Procedure, shortened: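 Recombinant CYP51A from Y strain T. cruzi, expressed in E. coli and purified, titrated spectrally at 0.5 μM P450 in 5 cm path cuvettes with ligand over 0.1–1 μM. Type of absorbance change in difference spectra Δ(A430-A411) plotted against ligand concentration. Apparent Kd obtained by fitting to the Morrison quadratic tight-binding equation by nonlinear regression.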

Trypanosoma cruzi [22] = assay: Antiparasitic activity against GFP-expressing Trypanosoma cruzi Tulahuen amastigote formss infected in cardiomyocytes assessed as reduction in rate of parasite multiplication within infected cardiomyocytes measured at 72 hrs post infection by fluorescence microscopy; type: functional, organism-based; procedure, shortened: as §3
[23] = target: Sterol 14-alpha demethylase (Trypanosoma cruzi (strain CL Brener)) (UniProt Q7Z1V1); assay: Inhibition of Trypanosoma cruzi Y CYP51 expressed in Escherichia coli using [3-3H]-eburicol as substrate after 60 mins by LC-MS analysis
Procedure, shortened: (§4)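 Reconstituted reaction: 1 μM purified CYP51, 2 μM T. brucei NADPH-P450 reductase, 100 μM dilauroylphosphatidylcholine, isocitrate dehydrogenase/isocitrate regeneration, 50 mM K phosphate pH 7.2, 10% glycerol. [3-3H]sterol substrate at 50 μM final (eburicol for T. cruzi; obtusifoliol for T. brucei and L. infantum) with inhibitor at 1.1 μM final. Preincubate 60 s at 37 °C, start with 100 μM NADPH, run 60 min, EtOAc extraction. Gives % inhibition of 14α-demethylation, triplicate, mean ± SD.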

[24] = target: Lanosterol 14-alpha-demethylase (Trypanosoma brucei brucei (strain 927/4 GUTat10.1)) (UniProt Q385E8); assay: Inhibition of Trypanosoma brucei […] CYP51 expressed in Escherichia coli using [3-3H]-obtusifoliol as substrate after 60 mins by LC-MS analysis; procedure, shortened: as §4
[25] = target: Putative lanosterol 14-alpha-demethylase (Leishmania infantum) (UniProt A2TEF2); assay: Inhibition of Leishmania infantum CYP51 expressed in Escherichia coli using [3-3H]-obtusifoliol as substrate after 60 mins by LC-MS analysis; procedure, shortened: as §4
Putative lanosterol 14-alpha-demethylase (Leishmania infantum), sequence (A2TEF2 1-480): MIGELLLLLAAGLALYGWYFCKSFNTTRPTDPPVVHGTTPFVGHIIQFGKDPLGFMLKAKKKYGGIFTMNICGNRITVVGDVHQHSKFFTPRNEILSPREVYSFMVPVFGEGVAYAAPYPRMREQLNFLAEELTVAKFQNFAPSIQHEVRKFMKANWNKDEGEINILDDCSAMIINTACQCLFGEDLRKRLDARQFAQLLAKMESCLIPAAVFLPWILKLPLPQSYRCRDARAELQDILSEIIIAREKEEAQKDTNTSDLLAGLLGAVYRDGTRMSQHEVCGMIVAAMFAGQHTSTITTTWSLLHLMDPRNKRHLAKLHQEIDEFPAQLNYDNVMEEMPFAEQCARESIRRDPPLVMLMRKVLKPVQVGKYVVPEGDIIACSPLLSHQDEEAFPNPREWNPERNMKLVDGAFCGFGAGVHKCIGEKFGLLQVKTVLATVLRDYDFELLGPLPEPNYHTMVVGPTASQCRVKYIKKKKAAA

Putative lanosterol 14-alpha-demethylase, sequence (A2TEF2 whole entry): as the sequence (A2TEF2 1-480) above
Sterol 14-alpha demethylase, sequence (Q7Z1V1 whole entry): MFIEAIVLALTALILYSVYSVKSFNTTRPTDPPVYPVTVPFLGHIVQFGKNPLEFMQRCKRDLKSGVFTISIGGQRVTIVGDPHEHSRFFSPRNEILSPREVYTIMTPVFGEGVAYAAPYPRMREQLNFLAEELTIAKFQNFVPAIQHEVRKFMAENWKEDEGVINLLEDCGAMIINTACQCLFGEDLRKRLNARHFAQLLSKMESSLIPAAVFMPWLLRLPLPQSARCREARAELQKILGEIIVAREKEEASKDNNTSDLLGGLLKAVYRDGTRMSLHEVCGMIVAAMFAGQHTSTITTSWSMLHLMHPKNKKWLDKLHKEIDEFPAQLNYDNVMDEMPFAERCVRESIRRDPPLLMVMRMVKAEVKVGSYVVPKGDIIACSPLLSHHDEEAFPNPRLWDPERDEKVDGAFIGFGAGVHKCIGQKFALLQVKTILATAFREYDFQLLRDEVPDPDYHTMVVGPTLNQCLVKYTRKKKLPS
Lanosterol 14-alpha-demethylase (Trypanosoma brucei brucei (strain 927/4 GUTat10.1)), sequence (Q385E8 1-481): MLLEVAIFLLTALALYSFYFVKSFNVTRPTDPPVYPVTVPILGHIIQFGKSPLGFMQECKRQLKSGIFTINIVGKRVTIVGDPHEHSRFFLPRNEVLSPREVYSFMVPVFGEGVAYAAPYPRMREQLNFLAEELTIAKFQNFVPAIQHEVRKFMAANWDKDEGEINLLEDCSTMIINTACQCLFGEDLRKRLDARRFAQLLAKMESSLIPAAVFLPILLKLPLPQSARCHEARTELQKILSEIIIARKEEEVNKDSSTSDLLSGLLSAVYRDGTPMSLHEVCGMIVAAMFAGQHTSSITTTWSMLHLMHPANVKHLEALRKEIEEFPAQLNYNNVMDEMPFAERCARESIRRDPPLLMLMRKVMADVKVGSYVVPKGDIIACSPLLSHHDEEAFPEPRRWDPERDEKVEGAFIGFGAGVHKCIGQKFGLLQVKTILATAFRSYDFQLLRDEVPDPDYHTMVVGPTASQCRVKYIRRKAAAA
Sterol 14-alpha demethylase (Trypanosoma cruzi (strain CL Brener)), sequence (Q7Z1V1 whole entry, looked up): as the sequence (Q7Z1V1 whole entry) above

SMILES | concentration at 4 h [1] [µM] | CLint scaled at 1 µM [2] [mL/min/kg] | CLhep predicted at 1 µM [3] [mL/min/kg] | t1/2 [4] [min] | Time [5] [h] | concentration at 4 h [6] [µM] | CLhep predicted at 1 µM [7] [mL/min/kg] | logP [8] | concentration at 4 h [9] [µM] | CLhep predicted at 1 µM [10] [mL/min/kg] | Cmax [11] [µM] | concentration at 4 h [12] [µM] | CLint scaled at 1 µM [13] [mL/min/kg] | t1/2 [14] [min] | CLint scaled at 1 µM [15] [mL/min/kg] | concentration at 4 h [16] [µM] | concentration at 4 h [17] [µM] | t1/2 [18] [min] | other results
O=C(N[C@@H](Cn1ccnc1)c1ccc(-c2ccc(F)cc2)cc1F)c1ccc(-c2nnc(-c3ccccc3)o2)cc1 | 16 | 145 | 55.6 | 38 |  | 34 | 12.3 | 5.44 | 21 | 14.2 | 24 | 22 | 17.7 | 42 | 29.9 | 74 | 1 | 158 | Kd [19]: 8.4 nM; EC50 (Trypanosoma cruzi [20]): 1.5 nM; Kd [21]: 6.8 nM; EC50 (Trypanosoma cruzi [22]): 1 nM
O=C(N[C@@H](Cn1ccnc1)c1ccc(Cl)cc1Cl)c1ccc(-c2nnc(-c3ccccc3)o2)cc1 |  |  |  |  |  |  |  |  |  |  |  |  |  |  |  |  |  |  | Kd [19]: 2 nM; EC50 (Trypanosoma cruzi [20]): 4 nM; Kd [21]: 8.3 nM; EC50 (Trypanosoma cruzi [22]): 1.3 nM
O=C(N[C@@H](Cn1ccnc1)c1ccc(Cl)cc1Cl)c1ccc(-c2nnc(-c3ccc(OCC(F)(F)F)cc3F)o2)cc1 | 6 |  |  |  | 6 | 32 |  |  | 6 |  | 7 | 3 |  |  |  | 38 | 0.15 | 48 | inhibition [23]: Active; inhibition [24]: Active; inhibition [25]: Active

The next lines start with results.

concentration at 4 h [1] [µM] | CLint scaled at 1 µM [2] [mL/min/kg] | CLhep predicted at 1 µM [3] [mL/min/kg] | t1/2 [4] [min] | Time [5] [h] | concentration at 4 h [6] [µM] | CLhep predicted at 1 µM [7] [mL/min/kg] | logP [8] | concentration at 4 h [9] [µM] | CLhep predicted at 1 µM [10] [mL/min/kg] | Cmax [11] [µM] | concentration at 4 h [12] [µM] | CLint scaled at 1 µM [13] [mL/min/kg] | t1/2 [14] [min] | CLint scaled at 1 µM [15] [mL/min/kg] | concentration at 4 h [16] [µM] | concentration at 4 h [17] [µM] | t1/2 [18] [min] | SMILES | other results
0.1 | 105 | 48.4 | 52 | 10 | 3 | 10.8 | 4.93 | 2 | 20.8 | 5 | 1 | 29.7 | 56 | 22.3 | 0.6 | 0.1 | 95 | O=C(N[C@@H](Cn1ccnc1)c1ccc(-c2ccc(F)cc2)cc1Cl)c1ccc(-c2nnc(-c3ccccn3)o2)cc1 | 
3 | 220 | 63.9 | 25 | < 16 | 17 | 10.6 |  | 3 | 45.6 | 15 | 4 | 131 | 58 | 21.2 | 26 | 0.2 | 22 | [2H]c1c([2H])c([2H])c(-c2ccc([C@H](Cn3ccnc3)NC(=O)c3ccc(-c4nnc(-c5ccccc5)o4)cc3)c(Cl)c2)c([2H])c1[2H] | 
3 | 59.8 | 35.9 | 91 | 16 | 20 | 8.35 |  | 6 | 23.6 | 13 | 12 | 35.5 | 90 | 13.9 | 18 | 0.2 | 79 | O=C(N[C@@H](Cn1ccnc1)c1ccc(-c2ccc(F)cc2)cc1Cl)c1ccc(-c2nnc(-c3ccccc3)o2)cc1 | 
 |  |  |  |  |  |  | 4.93 |  |  |  |  |  |  |  |  |  |  | O=C(N[C@@H](Cn1ccnc1)c1cnc(-c2ccc(F)cc2)cc1Cl)c1ccc(-c2nnc(-c3ccccc3)o2)cc1 | 
